Experiment [1] concerns the target T1, 5-hydroxytryptamine receptor 2C (Rattus norvegicus) (UniProt P08909).
T1 sequence (whole entry): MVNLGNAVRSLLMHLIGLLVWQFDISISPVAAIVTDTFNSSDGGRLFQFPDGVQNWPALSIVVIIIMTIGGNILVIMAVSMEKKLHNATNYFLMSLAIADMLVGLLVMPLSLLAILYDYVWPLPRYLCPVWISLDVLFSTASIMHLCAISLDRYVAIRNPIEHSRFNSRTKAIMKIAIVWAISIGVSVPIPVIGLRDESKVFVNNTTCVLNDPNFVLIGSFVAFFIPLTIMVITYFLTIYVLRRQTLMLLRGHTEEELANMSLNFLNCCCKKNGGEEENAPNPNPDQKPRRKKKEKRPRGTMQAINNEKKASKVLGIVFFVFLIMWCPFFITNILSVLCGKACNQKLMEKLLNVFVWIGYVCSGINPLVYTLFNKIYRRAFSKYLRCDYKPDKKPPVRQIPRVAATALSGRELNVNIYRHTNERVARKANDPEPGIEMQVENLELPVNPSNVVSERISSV
The experiment is described as follows: Displacement of [125I]-N-(p-I-Bn)-THAZ from 5HT2C in Sprague-Dawley rat hippocampal membrane at 100 uM after 40 mins by autoradiography. Conditions: Hippocampus. It is filed as tissue-based. (In a radioligand displacement assay an active substance lowers the binding of a labelled ligand.)

Experiment [2] addresses T1, 5-hydroxytryptamine receptor 2C (Rattus norvegicus). The experiment can be described thus: Displacement of [125I]-N-(p-I-Bn)-THAZ from 5HT2C receptor in rat midbrain membrane after 1 hr by scintillation counting analysis. It is filed as cell membranes.
The target is the same in experiment [3]. The experiment can be described thus: Displacement of [125I]-N-(p-I-Bn)-THAZ from 5HT2C receptor in Sprague-Dawley rat midbrain membrane at 100 uM after 40 mins by autoradiography. Type of experiment: tissue-based.
Experiment [4] deals with Mus musculus. The experiment can be described thus: Procognitive effect in C57Bl/6J mouse assessed as distance traveled in the novel arm at 0.43 mg/kg, po administered 30 mins prior to acquisition trial measured after 24 hrs in presence of SB242084 (reference value: 37 +/-5.8%). Type of experiment: functional. An outline of the steps: (§1)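 Male C57Bl/6J mice aged 8 weeks, two-trial place recognition Y-maze. 3 min acquisition with two arms open; 24 h ITI; 3 min retention with all three arms open. Drug given po 30 min before acquisition, vehicle 10% HP-βCD. SB242084 2.1 mg/kg co-administered where stated; doses as free base. Readouts are % distance, arm entries and time in each arm. Familiar arms pooled; one-way ANOVA.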

Experiment [5] addresses T2, 5-hydroxytryptamine receptor 2C (Rattus norvegicus, UniProt P08909).
T2 sequence (P08909 whole entry): T1 sequence (whole entry)
The experiment is described as follows: (§2) Displacement of [125I]-N-(p-I-Bn)-THAZ from 5HT2C receptor in rat cerebral cortex membrane after 1 hr by scintillation counting analysis. Type of experiment: cell membranes.

Experiment [6] concerns the target T1, 5-hydroxytryptamine receptor 2C (Rattus norvegicus). The experiment is described as §2. It is filed as cell membranes.
For experiment [7], the target named is T3, 5-hydroxytryptamine receptor 2C (Homo sapiens, UniProt P28335).
T3 sequence (P28335 whole entry): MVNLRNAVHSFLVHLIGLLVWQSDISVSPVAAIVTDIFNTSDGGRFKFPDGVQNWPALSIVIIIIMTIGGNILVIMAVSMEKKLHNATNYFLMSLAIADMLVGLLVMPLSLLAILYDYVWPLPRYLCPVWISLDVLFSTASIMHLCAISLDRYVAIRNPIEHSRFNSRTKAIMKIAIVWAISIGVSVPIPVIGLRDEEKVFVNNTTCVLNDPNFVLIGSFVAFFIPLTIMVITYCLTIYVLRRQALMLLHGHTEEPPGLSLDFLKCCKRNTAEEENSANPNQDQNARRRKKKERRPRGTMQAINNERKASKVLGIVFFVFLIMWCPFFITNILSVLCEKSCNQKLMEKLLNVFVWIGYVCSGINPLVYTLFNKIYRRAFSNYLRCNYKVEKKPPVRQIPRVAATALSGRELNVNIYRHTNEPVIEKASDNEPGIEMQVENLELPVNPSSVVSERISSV
The experiment can be described thus: Agonist activity at human 5HT2C receptor expressed in HEK293 cells assessed as induction of intracellular calcium release measured for 90 secs by fluorescence assay. Conditions: read-out: EC50. Type of experiment: functional, cell-based. Background: Calcium assays in cells follow changes in intracellular calcium, usually with a dye or a luminescent sensor.

Experiment [8] concerns Mus musculus. The experiment is described as follows: Procognitive effect in C57Bl/6J mouse assessed as number of novel arm entry at 0.43 mg/kg, po administered 30 mins prior to acquisition trial measured after 24 hrs in presence of SB242084. Type of experiment: functional. The procedure, abridged:
as §1

For experiment [9], the system named is Mus musculus. The experiment is described as follows: Procognitive effect in C57Bl/6J mouse assessed as number of familiar arm entry at 0.43 mg/kg, po administered 30 mins prior to acquisition trial measured after 24 hrs in presence of SB242084. It is filed as functional. The procedure, abridged:
as §1

For experiment [10], the target named is T3, 5-hydroxytryptamine receptor 2C. The experiment is described as follows: Displacement of [3H]mesulergine from human 5HT2C receptor expressed in tsA201 cell membranes after 1 hr by scintillation counting analysis.
Experiment [11] concerns Mus musculus. The experiment is described as follows: Procognitive effect in C57Bl/6J mouse assessed as time spent in novel arm at 0.43 mg/kg, po administered 30 mins prior to acquisition trial measured after 24 hrs in presence of SB242084. Type of experiment: functional. The procedure, abridged: as §1
In experiment [12] the target is T4, 5-hydroxytryptamine receptor 2C (Homo sapiens) (UniProt P28335).
T4 sequence (whole entry): T3 sequence (P28335 whole entry)
The experiment can be described thus: Agonist activity at human 5HT2C receptor expressed in HEK293 cells assessed as accumulation of IP1 incubated for 1 hr at 37 degC followed by 15 mins at RT by TR-FRET assay relative to 5HT. Type of experiment: functional, cell-based. An outline of the steps:
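Polyclonal HEK293 lines stably expressing human 5-HT2A (variant 1) or 5-HT2C (INI isoform), detached and suspended at 1 × 10⁷ cells/mL in HBSS with 20 mM HEPES, 1 mM CaCl₂, 1 mM MgCl₂, pH 7.4. Ligands in buffer with 40 mM LiCl. Incubated 1 h at 37 °C, then 15 min RT. IP1 read by HTRF 665/615 ratio. Triplicate, at least four times.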
A general note: In TR-FRET formats the signal depends on donor and acceptor labels being close together.

Experiment [13] relates to Mus musculus. The experiment is described as follows: Procognitive effect in C57Bl/6J mouse assessed as time spent in novel arm at 0.43 mg/kg, po administered 30 mins prior to acquisition trial measured after 24 hrs by Y-maze test. It is filed as functional. An outline of the steps: as §1
The subject of experiment [14] is Mus musculus. The experiment can be described thus: Procognitive effect in C57Bl/6J mouse assessed as distance traveled in the novel arm at 0.43 mg/kg, po administered 30 mins prior to acquisition trial measured after 24 hrs by Y-maze test (reference value: 37 +/- 5.8%). It is filed as functional. The procedure, abridged:
as §1

Experiment [15] deals with T1, 5-hydroxytryptamine receptor 2C (Rattus norvegicus). The experiment can be described thus: Displacement of [125I]-N-(p-I-Bn)-THAZ from 5HT2C receptor in rat cerebellum membrane after 1 hr by scintillation counting analysis. Type of experiment: cell membranes.
For experiment [16], the target named is 5-hydroxytryptamine receptor 2A (Homo sapiens, UniProt P28223). The experiment can be described thus: Agonist activity at human 5HT2A receptor expressed in HEK293 cells assessed as induction of intracellular calcium release by fluorescence assay relative to 5HT. It is filed as functional, cell-based. The procedure, abridged:
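Stable polyclonal 5-HT2A or 5-HT2C HEK293 cells seeded on poly-D-lysine plates (6 × 10⁴ cells/well). Next day loaded with Fluo-4/AM for 1 h at 37 °C in HBSS/20 mM HEPES/1 mM CaCl₂/1 mM MgCl₂/2.5 mM probenecid, pH 7.4. Fluorescence (485 ex/525 em) recorded before and up to 90 s after agonist. Response relative to 5-HT on the same plate. Duplicate, at least three times.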

The species named for experiment [17] is Homo sapiens. The experiment can be described thus: Selectivity ratio of EC50 for human 5HT2A receptor to EC50 for M1 muscarinic receptor (unknown origin) by FLIPR assay.
For experiment [18], the system named is Mus musculus. The experiment can be described thus: Procognitive effect in C57Bl/6J mouse assessed as number of novel arm entries at 0.43 mg/kg, po administered 30 mins prior to acquisition trial measured after 24 hrs by Y-maze test. It is filed as functional. An outline of the steps: as §1

The values below come from ChEMBL document CHEMBL2331121, “Design, synthesis, and pharmacological characterization of N- and O-substituted 5,6,7,8-tetrahydro-4H-isoxazolo[4,5-d]azepin-3-ol analogues: novel 5-HT(2A)/5-HT(2C) receptor agonists with pro-cognitive properties” (J Med Chem, 2013).

Activity calls are given as the source filed them. No cut-off for these calls is given here.

Sequence of 5-hydroxytryptamine receptor 2A (P28223 whole entry): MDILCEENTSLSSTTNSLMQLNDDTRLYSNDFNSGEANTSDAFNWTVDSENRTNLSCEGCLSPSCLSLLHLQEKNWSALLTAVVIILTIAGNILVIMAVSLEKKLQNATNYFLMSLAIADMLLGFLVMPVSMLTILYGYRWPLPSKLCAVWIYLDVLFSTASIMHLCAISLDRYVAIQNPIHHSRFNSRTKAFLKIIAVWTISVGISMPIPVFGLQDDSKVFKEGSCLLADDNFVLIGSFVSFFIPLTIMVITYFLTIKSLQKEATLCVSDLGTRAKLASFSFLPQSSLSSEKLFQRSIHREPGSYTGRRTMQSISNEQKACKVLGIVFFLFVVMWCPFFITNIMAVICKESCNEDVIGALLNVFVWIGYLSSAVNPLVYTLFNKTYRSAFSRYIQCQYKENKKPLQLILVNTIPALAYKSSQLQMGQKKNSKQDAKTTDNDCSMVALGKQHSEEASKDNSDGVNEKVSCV

For `O=c1c2c(on1Cc1ccccc1)CCNCC2`, the outcome in experiment [1], in experiment [2] and in experiment [15] was inactive. In addition, the result in experiment [3] was Active. For the same compound, the Activity in experiment [4] is 34.7%; in experiment [6] it was “Dose-dependent effect”; in [8], 32.8%; in [9], 33.6%; in experiment [11], 36.6%; in experiment [13], 38.8%. The figures for the Activity in experiment [14] and in experiment [18] were 40.4% and 38.5%, respectively. Also, the Ki in [5] is 724 nM; in experiment [10], 2300 nM. In addition, in experiment [7], the EC50 was 420 nM. The results for the Emax in [12] and in [16] were 92% and 80%, respectively. Further, in [17], the Ratio EC50 amounted to 20.

What is called Ki is a dissociation constant, usually derived from enzyme kinetics or from competition with a known ligand. For orientation: EC50 means the concentration that produces a half-maximal response. In general, Emax refers to the greatest response seen or fitted, relative to the assay's reference.
